Active and inactive are the calls of the source. The calls are words filed in the database; no cut-off is given here.
Key:
[1] = (§1) Antiproliferative activity against human DG75 cells after 72 hrs by Alamar blue assay; type: functional, cell-based; details: DG-75, 72 h
[2] = Antiproliferative activity against human MUTU-I cells after 24 hrs by Alamar blue assay; type: functional, cell-based
[3] = Antiproliferative activity against human DG75 cells at 10 uM after 72 hrs by Alamar blue assay; type: functional, DG-75
[4] = (§2) Antiproliferative activity against human MUTU-I cells at 10 uM after 24 hrs by Alamar blue assay; type: functional
Method in brief: (§3)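 Cells were treated with a single 10 µM dose for 24 h. PBMCs came from healthy-donor blood by Ficoll density separation and were kept in IMDM with 10% FBS. Viability was read by Alamar Blue fluorescence (590 nm, ex 544 nm) against untreated cells. Three independent experiments were run, with a Student's t-test against vehicle.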

MUTU-I [5] = test: Induction of apoptosis in human MUTU-I cells assessed as activation of caspase 3 and 7 at 10 uM after 8 hrs by Apotox-Glo Triplex assay; type: functional, cell-based
Method in brief: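 Cells were seeded at 10,000/well and treated at 10 µM for 8 h. Caspase-Glo reagent (Apotox-Glo Triplex) was added, followed by brief orbital shaking and 30 min at room temperature, then a luminescence read. Vinblastine 100 nM was the positive control, with a Student's t-test against vehicle.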

[6] = (§4) Induction of apoptosis in human MUTU-I cells assessed as accumulation at pre-G1 phase at 10 uM after 24 hrs using propidium iodide staining by FACS analysis; type: functional
Method in brief: (§5)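 Cells (7.5×10^5 per 5 mL) were treated, then washed in cold PBS and fixed overnight at 4 °C in 70% ethanol. They were stained with RNase A and propidium iodide for 30 min at 37 °C in the dark. Flow cytometry counted 10,000 gated cells, and the pre-G1 fraction was scored.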

HL-60 [7] = test: Induction of apoptosis in human HL60 cells expressing BCRP; type: functional, cell-based
HL-60 [8] = test: Induction of apoptosis in human HL60 cells expressing p-glycoprotein; type: functional, cell-based
HL-60 [9] = test: Induction of apoptosis in human HL60 cells; type: functional, cell-based
MUTU-I [10] = test: as §4; type: functional; method in brief: as §5
PBMC = test: Antiproliferative activity against human PBMC at 10 uM after 24 hrs by Alamar blue assay; type: cell-based; method in brief: as §3
MUTU-I [11] = test: as §2; type: functional; method in brief: as §3
DG-75 [12] = test: Antiproliferative activity against human DG75 cells at 10 uM after 24 hrs by Alamar blue assay
DG-75 [13] = test: as §1; type: functional, cell-based

SMILES	EC50 [1] [µM]	EC50 [2] [µM]	other results
N#CC1CC2c3ccccc3C1(/C=N/O)c1ccccc12 (stereo unspecified)	> 100	20.4	
Clc1ccc(COC(Cn2ccnc2)c2ccc(Cl)cc2Cl)c(Cl)c1 (stereo unspecified) [MICONAZOLE]			Activity [3]: >90%; Activity [4]: >90%
CNC(=O)CCC12c3ccccc3C(CC1C#N)c1ccccc12 (stereo unspecified)	> 100	> 100	
O=C(O)C1CC2c3ccccc3C1c1ccccc12 (stereo unspecified)		> 100	
COC(=O)C(Cc1ccc(O)cc1)NC(=O)C1CC2c3ccccc3C1c1ccccc12 (stereo unspecified)	54.6	63	
O=C(O)C1C2c3ccccc3C(c3ccccc32)C1C(=O)O (stereo unspecified)		> 100	
CCNCC1CC2c3ccccc3C1c1ccccc12 (stereo unspecified)	> 100	> 100	
O=C(/C=C/c1c2ccccc2cc2ccccc12)N1CCCCC1	> 100	1.9	Activity (MUTU-I [5]): Active; Activity [6]: 15.44%
CN(CC1=CC2c3ccccc3C1c1ccccc12)C1CCCCC1	> 100	73.3	
CNC(C)/C=C/c1c2ccccc2cc2ccccc12 (stereo unspecified)	> 100	62.9	
CCN(CC)C(=O)C1C2c3ccccc3C(c3ccccc32)C1C(=O)N(CC)CC (stereo unspecified)		> 100	
CC(=O)OCC12c3ccccc3C(CC1C#N)c1ccccc12 (stereo unspecified)	> 100	12.8	
CN(C(=O)C1CC2c3ccccc3C1(C=O)c1ccccc12)C1CCCCC1 (stereo unspecified)	> 100	40.6	Activity (HL-60 [7]): Active; Activity (HL-60 [8]): Active; Activity (HL-60 [9]): Active
O=C(O)C(Cc1ccc(O)cc1)NC(=O)C1CC2c3ccccc3C1c1ccccc12 (stereo unspecified)		> 100	
Cc1ccc(N2CCN(C(=O)/C=C/c3c4ccccc4cc4ccccc34)CC2)cc1	> 100	38.5	
CNC(=O)/C=C/C12c3ccccc3C(CC1C#N)c1ccccc12 (stereo unspecified)	> 100	> 100	
N#C/C=C/C12c3ccccc3C(CC1C#N)c1ccccc12 (stereo unspecified)	> 100	> 100	
c1ccc(NCC2CC3c4ccccc4C2c2ccccc23)cc1 (stereo unspecified)	> 100	> 100	
COC(=O)C(CC(C)C)NC(=O)C1CC2c3ccccc3C1c1ccccc12 (stereo unspecified)		> 100	
N#CC1CC2c3ccccc3C1(CO)c1ccccc12 (stereo unspecified)	> 100	> 100	
c1ccc2c(c1)C1CC(CN3CCCCC3)C2c2ccccc21 (stereo unspecified)	69.9	65.6	
O=C(/C=C/c1c2ccccc2cc2ccccc12)N1CCCC1	32.5	18.7	
CCN(CC)CC1C2c3ccccc3C(c3ccccc32)C1CN(CC)CC (stereo unspecified)	51.8	65	
CCOC(=O)CCC12c3ccccc3C(CC1C#N)c1ccccc12 (stereo unspecified)	> 100	29.3	
CN1CCN(C(=O)/C=C/c2c3ccccc3cc3ccccc23)CC1	62.1	7.6	Activity (HL-60 [7]): inactive; Activity (HL-60 [8]): inactive; Activity (HL-60 [9]): inactive; Activity (MUTU-I [5]): inactive; Activity (MUTU-I [10]): inactive; Activity (PBMC): Non-toxic
CC(=O)O/N=C/C12c3ccccc3C(CC1C#N)c1ccccc12 (stereo unspecified)	> 100	34.6	
CNCC12c3ccccc3C(CC1C#N)c1ccccc12 (stereo unspecified)	> 100	> 100	

SMILES	EC50 [1] [µM]	EC50 [2] [µM]	other results
O=[N+]([O-])/C=C/c1c2ccccc2cc2ccccc12	1.5	3	Activity (HL-60 [7]): Active; Activity (HL-60 [8]): Active; Activity (HL-60 [9]): Active; Activity (MUTU-I [5]): Active; Activity [6]: 31.43%; Activity (PBMC): Toxic
O=[N+]([O-])c1ccc(/C=C/c2c3ccccc3cc3ccccc23)cc1	> 100	8.8	
CC[C@]1(O)C[C@@H]2CN(CCc3c([nH]c4ccccc34)[C@@](C(=O)OC)(c3cc4c(cc3OC)N(C)[C@H]3[C@@](O)(C(=O)OC)[C@H](OC(C)=O)[C@]5(CC)C=CCN6CC[C@]43[C@@H]65)C2)C1 [VINBLASTINE]			Activity [6]: 52.89%; Activity (PBMC): Non-toxic; Activity (MUTU-I [11]): Active; Activity (DG-75 [12]): Active
CN(C)CC1CC2c3ccccc3C1c1ccccc12 (stereo unspecified)	> 100	> 100	
CN(C)C(=O)C1C2c3ccccc3C(c3ccccc32)C1C(=O)N(C)C (stereo unspecified)		> 100	
CN(CC1CC2c3ccccc3C1c1ccccc12)C1CCCCC1 (stereo unspecified)	35.5	23	Activity (HL-60 [7]): inactive; Activity (HL-60 [8]): inactive; Activity (HL-60 [9]): inactive
CCOC(=O)C1CC2c3ccccc3C1c1ccccc12 (stereo unspecified)	> 100	55.4	
COC(=O)C1=C(C(=O)OC)C2c3ccccc3C1c1ccccc12		> 100	Activity (DG-75 [13]): inactive
C1=C(CN2CCCCC2)C2c3ccccc3C1c1ccccc12	10.2	31.5	
N#CC1CC2c3ccccc3C1(COC(=O)c1ccccc1)c1ccccc12 (stereo unspecified)	> 100	24.5	
CCN(CC)C(=O)O/N=C/C12c3ccccc3C(CC1C#N)c1ccccc12 (stereo unspecified)	3.1	28.4	Activity (HL-60 [7]): inactive; Activity (HL-60 [8]): inactive; Activity (HL-60 [9]): inactive; Activity (MUTU-I [5]): inactive; Activity (MUTU-I [10]): inactive; Activity (PBMC): Non-toxic
c1ccc2c(c1)C1CC(CN3CCOCC3)C2c2ccccc21 (stereo unspecified)	8.8	23.5	
CCOC(=O)C1C2c3ccccc3C(c3ccccc32)C1C(=O)OCC (stereo unspecified)	> 100	89.4	
CCOC(=O)/C=C/C12c3ccccc3C(CC1C#N)c1ccccc12 (stereo unspecified)	> 100	45.6	
CCOC(=O)/C=C/c1c2ccccc2cc2ccccc12	> 100	27.1	
CC(C)CC(NC(=O)C1CC2c3ccccc3C1c1ccccc12)C(=O)O (stereo unspecified)		> 100	
N#C/C=C/c1c2ccccc2cc2ccccc12	> 100	21.2	
CNC(=O)/C=C/c1c2ccccc2cc2ccccc12	> 100	62.5	
CCN(CC)C(=O)/C=C/c1c2ccccc2cc2ccccc12	9.3	21.5	
CC(=O)/C=C/c1c2ccccc2cc2ccccc12	7.6	21.8	
N#CC1CC2c3ccccc3C1(/C=N/OC(=O)c1ccccc1)c1ccccc12 (stereo unspecified)	95.3	80.5	
CCOC(=O)C1=CC2c3ccccc3C1c1ccccc12		> 100	Activity (DG-75 [13]): inactive
CCOC(=O)N1CCN(C(=O)/C=C/c2c3ccccc3cc3ccccc23)CC1	11.6	5.4	Activity (HL-60 [7]): Active; Activity (HL-60 [8]): Active; Activity (HL-60 [9]): Active; Activity (MUTU-I [5]): Active; Activity [6]: 54.7%; Activity (PBMC): Non-toxic; Activity (MUTU-I [11]): Active; Activity (DG-75 [12]): Active
CN1CCN(C(=O)C2CC3c4ccccc4C2c2ccccc23)CC1 (stereo unspecified)		> 100	
CN(C)C(=O)/C=C/c1c2ccccc2cc2ccccc12	> 100	24.9	
N#CC1CC2c3ccccc3C1(C=O)c1ccccc12 (stereo unspecified)	> 100	31.7	
Clc1ccc(N2CCN(CC3CC4c5ccccc5C3c3ccccc34)CC2)cc1 (stereo unspecified)	> 100	> 100	
